In ChEMBL document CHEMBL4513216, “Probing the Open Global Health Chemical Diversity Library for Multistage-Active Starting Points for Next-Generation Antimalarials” (ACS Infect Dis, 2020):

Experiment: Toxicity liver stage against HepG2, at 10uM
Assay type: cell-based
Set-up: test concentration 10 uM, cell line HepG2-A16-CD81EGFP
Conditions: human, HepG2-A16-CD81EGFP cells; read-out: INHIBITION
In short: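 Uninfected HepG2-A16-CD81EGFP cells, 3 × 10^3 per well, 1536-well, plated on prespotted compound at 10 μM final, parasite-free screening media added to match infected plates; puromycin 10 μM positive, DMSO 0.5% negative; run in parallel with 48 h PbLuc assay at 37 °C, 5% CO2; viability by CellTiter-Glo luminescence, normalized to controls.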

CCOC(=O)N1CCN(CC(=O)Nc2ccc(F)cc2Cl)CC1
cytotoxicity at 10 µM: 6%

CN(CCc1noc(C2CC2)n1)C(=O)C1(N2CCCC2)CCCC1
cytotoxicity at 10 µM: -146%

CCc1nnc2ccc(NCC3(N4CCCCC4)CCOCC3)nn12
cytotoxicity at 10 µM: -8.39%

O=C(COCC1CC1)N1CCN(C(=O)Cc2ccccn2)CC1
cytotoxicity at 10 µM: 10.3%

COc1cccc(CC(C)NC(=O)NCc2ccn(C)c2)c1 (centres undefined)
cytotoxicity at 10 µM: 0.166%

Cn1nccc1C(=O)NC(C)(C)c1noc(C(C)(C)C)n1
cytotoxicity at 10 µM: 8.22%

CCC(C)Oc1ccccc1Cn1cc2[nH]cccc-2c1=O (centres undefined)
cytotoxicity at 10 µM: -0.0261%

Cn1c(=O)[nH]c(=O)n2c(CC(=O)NCc3ccccc3)cnc12
cytotoxicity at 10 µM: 7.77%

Cc1csc(CN2CC(CO)Oc3ccccc32)n1 (centres undefined)
cytotoxicity at 10 µM: 6.62%

CC(C)N1CCc2ncn(C(C)C)c2C1C(=O)N1CCN(C)CC1 (centres undefined)
cytotoxicity at 10 µM: -0.849%

O=C([C@H](O)c1ccccc1)N1CCN(c2cccc(Cl)c2)C(=O)C1
cytotoxicity at 10 µM: -6.17%

O=C(NCc1ccccc1)[C@H]1C[C@H]2CN(S(=O)(=O)C3CC3)C[C@@H]1O2
cytotoxicity at 10 µM: 1.59%

O=C1CCCN1CCCC(=O)N1CCCC(c2ccn[nH]2)C1 (centres undefined)
cytotoxicity at 10 µM: -22.8%

CCC(=O)N1CCN(Cc2cnc(C)nc2)[C@H]2CS(=O)(=O)C[C@H]21
cytotoxicity at 10 µM: 12.3%

NCC(=O)N1CCCC(c2cncc(Nc3ncccn3)n2)C1 (centres undefined)
cytotoxicity at 10 µM: 0.848%

COCCN1CCC2(CC1)CC(COC)N(c1ncccn1)C2 (centres undefined)
cytotoxicity at 10 µM: -3.53%

Cc1cnn(CC2CN(CCCS(C)(=O)=O)CCO2)c1 (centres undefined)
cytotoxicity at 10 µM: -2.45%

COCC(=O)N1CCc2ncc(Cn3cncn3)n2CC1
cytotoxicity at 10 µM: -81%

Cc1ccc(-c2cc(CNC(=O)N3CCC(O)CC3)on2)cc1
cytotoxicity at 10 µM: -4.62%

CC(C)CN1CC(c2nc(CCc3ccccc3)n[nH]2)CC1=O (centres undefined)
cytotoxicity at 10 µM: 6.08%

COc1ccc(NC(=O)Cn2nc(C)c(C(C)=O)c2C)cc1
cytotoxicity at 10 µM: -3.66%

Cn1cccc1C(=O)N1C[C@H]2CN(CC3CC3)C(=O)[C@H]2C1
cytotoxicity at 10 µM: -103%

CCn1ncnc1C(C)NC(=O)C1CCN(C(=O)COC)CC1 (centres undefined)
cytotoxicity at 10 µM: 2.82%

CC(C)(C)OC(=O)NC1(c2noc(-c3ccoc3)n2)CCC1
cytotoxicity at 10 µM: 3.12%

O=C(NCc1ccccn1)NCC(O)c1ccccc1C(F)(F)F (centres undefined)
cytotoxicity at 10 µM: -0.36%

COc1cccc(C2=CCN(CCN3CCCC3=O)CC2)c1
cytotoxicity at 10 µM: -10.6%

O=C(COCC1CCCCO1)N1CCN(Cc2ccccc2F)C(=O)C1 (centres undefined)
cytotoxicity at 10 µM: 3.15%

NC(=O)CN1CCC(c2noc3cc(F)ccc23)CC1
cytotoxicity at 10 µM: 5.47%

CC(C)OCCN(C)C(C)c1cccc(S(N)(=O)=O)c1 (centres undefined)
cytotoxicity at 10 µM: -8.6%

CN(C)c1cccc(C(=O)N2CCC(c3n[nH]c(C4CC4)n3)CC2)c1
cytotoxicity at 10 µM: -11.2%

CC(NC(=O)c1cc(N2CCNC2=O)ccc1F)c1ccc(F)cc1 (centres undefined)
cytotoxicity at 10 µM: 5.89%

Cc1nnc(CN2CCC(Oc3ccc(C)c(C)c3)CC2)o1
cytotoxicity at 10 µM: 7.27%

Cc1ccccc1CN(Cc1ccccn1)C(=O)CNS(C)(=O)=O
cytotoxicity at 10 µM: 1.48%

Cc1nn(C)c(N(C)C)c1CNCCOc1ccc2c(c1)OCO2
cytotoxicity at 10 µM: -1.34%

CC(c1ccc(Cl)cc1)N1CCN(CCCS(N)(=O)=O)CC1 (centres undefined)
cytotoxicity at 10 µM: -1.44%

O=C(c1cncc(N2CCC3(CC2)NCCNC3=O)n1)N1CCCCC1
cytotoxicity at 10 µM: -2.4%

CC(C)N[C@@H]1CO[C@H](CNC(=O)c2cccs2)[C@H]1O
cytotoxicity at 10 µM: -3.65%

Cc1cc(CN2CCN(Cc3ccccc3F)CC2)no1
cytotoxicity at 10 µM: 4.51%

CCOC(=O)NC(CNC(=O)c1cc(Cl)ccn1)CC(C)C (centres undefined)
cytotoxicity at 10 µM: 5.38%

CCCn1cc(C(=O)N(C)Cc2nc(-c3ccccn3)no2)c(C)n1
cytotoxicity at 10 µM: 0.334%

CC(=O)N1CCC2(CC1)CC[C@@]1(C(=O)N(C)C)CN(S(C)(=O)=O)C[C@@H]21
cytotoxicity at 10 µM: -1.56%

Cc1cnc(N2C[C@@H]3CN(Cc4ccco4)CCC[C@]3(C(=O)O)C2)nc1
cytotoxicity at 10 µM: 7.25%

COCCC1(CNC(=O)Nc2ccc(-n3nccn3)cc2)CCC1
cytotoxicity at 10 µM: -2.99%

CN(C)S(=O)(=O)c1ccc(-c2nc(C#N)c(NC3CCCCC3)o2)o1
cytotoxicity at 10 µM: -16%

CN(CCNS(C)(=O)=O)CC(c1cccs1)N1CCOCC1 (centres undefined)
cytotoxicity at 10 µM: -3.43%

Cc1ccc(NC(=O)N2CCOC(C(N)=O)C2)cc1C(F)(F)F (centres undefined)
cytotoxicity at 10 µM: -146%

Cc1nc(CN(C)C2CCN(CC(=O)N3CCOCC3)C2)no1 (centres undefined)
cytotoxicity at 10 µM: -4.91%

CC(=O)Nc1cccc(CN2CCCC2C(=O)Nc2nccs2)c1 (centres undefined)
cytotoxicity at 10 µM: 6.12%

COCCC(=O)N1CCOCC2(CCN(Cc3cccs3)C2)C1 (centres undefined)
cytotoxicity at 10 µM: -7.83%

COCCN1C[C@@H]2COC[C@@H](CC(=O)NCc3cccnc3)[C@@H]2C1
cytotoxicity at 10 µM: 12%

c1cc(-c2nnc(C3(c4ccc5c(c4)OCO5)CCOCC3)o2)ccn1
cytotoxicity at 10 µM: -0.973%

Cc1ccc(NC(=O)CNC(C)CN2CCOCC2)c(F)c1 (centres undefined)
cytotoxicity at 10 µM: -51.8%

Cn1nccc1CNC(=O)C1CCCCC1
cytotoxicity at 10 µM: 7.89%

CN(CC(=O)N1CCCC1)Cc1nc2c(cnn2C)c(=O)[nH]1
cytotoxicity at 10 µM: -1.38%
